Experimental data as given in ChEMBL document CHEMBL3120102, “Structure-based design, synthesis and biological evaluation of novel anthra[1,2-d]imidazole-6,11-dione homologues as potential antitumor agents” (2013).

Columns and labels:
NCI-H522 = test: Cytotoxicity against human NCI-H522 cells assessed as cell growth at 10 uM after 48 hrs by SRB assay; assay type: functional; conditions: NCI-H522, 48 h, read-out: Activity
In short: (§1)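 First stage of the NCI 60 human tumour cell line screen: a single dose is tested against every line. Cell growth is read as cellular protein by sulforhodamine B colorimetry after 48 h of drug exposure, with reference to a time-zero control and to untreated plates.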

SN12C = test: Cytotoxicity against human SN12C cells assessed as growth inhibition after 48 hrs by SRB assay; assay type: functional; conditions: for CC50: read-out: LC50 (the source's name)
In short: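 NCI 60-cell-line screen, two stages. Five-dose testing at […]. Cellular protein measured by sulforhodamine B colorimetry after 48 h drug exposure. A time-zero control and drug-free plates are used to derive GI50, TGI and LC50 from dose-response curves plotted as log10 concentration per cell line.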

UACC-62 = test: Cytotoxicity against human UACC62 cells assessed as cell growth at 10 uM after 48 hrs by SRB assay; assay type: functional; conditions: UACC-62, 48 h, read-out: Activity
In short: (§2)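 First stage of the NCI 60 human tumour cell line screen, with each compound tested at a single dose of 10. Cellular protein measured by sulforhodamine B colorimetry after 48 h drug exposure. Growth is calculated against a time-zero cell control and against plates not exposed to drug.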

OVCAR-8 = test: Cytotoxicity against human OVCAR8 cells assessed as cell growth at 10 uM after 48 hrs by SRB assay; assay type: functional; conditions: OVCAR-8, 48 h, read-out: Activity; in short: as §1
A549 = test: Cytotoxicity against human A549 cells assessed as cell growth at 10 uM after 48 hrs by SRB assay; assay type: functional; conditions: A549, 48 h, read-out: Activity
NCI-H23 = test: Cytotoxicity against human NCI-H23 cells assessed as cell growth at 10 uM after 48 hrs by SRB assay; assay type: functional; conditions: NCI-H23, 48 h, read-out: Activity; in short: as §1
TK-10 = test: Cytotoxicity against human TK10 cells assessed as cell growth at 10 uM after 48 hrs by SRB assay; assay type: functional; conditions: TK-10, 48 h, read-out: Activity; in short: as §2
CCRF-CEM [1] = test: Cytotoxicity against human CCRF-CEM cells assessed as cell growth at 10 uM after 48 hrs by SRB assay; assay type: functional; conditions: read-out: Activity
SK-MEL-5 = test: Cytotoxicity against human SK-MEL-5 cells assessed as cell growth at 10 uM after 48 hrs by SRB assay; assay type: functional; conditions: SK-MEL-5, 48 h, read-out: Activity; in short: as §1
SR = test: Cytotoxicity against human SR cells assessed as cell growth at 10 uM after 48 hrs by SRB assay; assay type: functional; conditions: read-out: Activity; in short: as §2
COLO 205 = test: Cytotoxicity against human COLO205 cells assessed as cell growth at 10 uM after 48 hrs by SRB assay; assay type: functional; conditions: COLO 205, 48 h, read-out: Activity
T47D = test: Cytotoxicity against human T47D cells assessed as cell growth at 10 uM after 48 hrs by SRB assay; assay type: functional; conditions: read-out: Activity; in short: as §2
[2] = Cytotoxicity against human H1299 cells assessed as cell viability at 100 uM after 48 hrs by MTT assay; assay type: functional; conditions: NCI-H1299, 48 h, read-out: Activity
In short: (§3)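 About 2×10³ H1299 cells per well were grown for 24 h at 37 °C in 5% CO2. Compound was dissolved in DMSO immediately before use, diluted in complete medium and left on cells for 48 h. MTT was then added for 4 h at 37 °C, followed by SDS/DMF lysis buffer for 16 h at 37 °C. Absorbance was read at 550 nm.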

[3] = Cytotoxicity against human H1299 cells assessed as cell viability at 1 uM after 48 hrs by MTT assay; assay type: functional; conditions: NCI-H1299, 48 h, read-out: Activity; in short: as §3
[4] = target: Telomerase reverse transcriptase (Homo sapiens) (UniProt O14746); test: Inhibition of human tert transcriptional activity assessed as SEAP activity at 1 uM after 24 hrs by SEAP reporter assay; parameters: scale not given: the % may be the effect or the level left
In short: (§4)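 Reporter assay for hTERT transcriptional activity using secreted alkaline phosphatase. About 2 × 10³ cells per well were grown for 24 h at 37 °C, then given fresh medium. Buffer was added to the medium: 2 M diethanolamine, 1 mM MgCl2 and 20 mM L-homoarginine. p-Nitrophenyl phosphate was added to 12 mM final. The rate of absorbance increase was read at 405 nm.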

IGROV-1 = test: Cytotoxicity against human IGROV1 cells assessed as cell growth at 10 uM after 48 hrs by SRB assay; assay type: functional; conditions: IGROV-1, 48 h, read-out: Activity
[5] = target: Telomerase reverse transcriptase (Homo sapiens) (UniProt O14746); test: Inhibition of human tert transcriptional activity assessed as SEAP activity at 100 uM after 24 hrs by SEAP reporter assay; parameters: scale not given: the % may be the effect or the level left; in short: as §4
HCC 2998 = test: Cytotoxicity against human HCC2998 cells assessed as cell growth at 10 uM after 48 hrs by SRB assay; assay type: functional; conditions: HCC 2998, 48 h, read-out: Activity
DU-145 = test: Cytotoxicity against human DU145 cells assessed as cell growth at 10 uM after 48 hrs by SRB assay; assay type: functional; conditions: DU-145, 48 h, read-out: Activity
In short: (§5)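 NCI 60-cell-line screen, first stage: compound at a single dose of […] (unit as printed) for 48 h. Cellular protein was measured by sulforhodamine B colorimetry. Growth was determined using a time-zero cell control and plates not exposed to drug.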

M14 = test: Cytotoxicity against human M14 cells assessed as cell growth at 10 uM after 48 hrs by SRB assay; assay type: functional; conditions: M14, 48 h, read-out: Activity; in short: as §5
[6] = target: Telomerase reverse transcriptase (Homo sapiens) (UniProt O14746); test: Inhibition of human tert transcriptional activity assessed as SEAP activity at 10 uM after 24 hrs by SEAP reporter assay; parameters: scale not given: the % may be the effect or the level left; in short: as §4
Malme-3M = test: Cytotoxicity against human MALME-3M cells assessed as cell growth at 10 uM after 48 hrs by SRB assay; assay type: functional; conditions: read-out: Activity
MDA-MB-435 = test: Cytotoxicity against human MDA-MB-435 cells assessed as cell growth at 10 uM after 48 hrs by SRB assay; assay type: functional; conditions: MDA-MB-435, 48 h, read-out: Activity; in short: as §1
HL-60(TB) = test: Cytotoxicity against human HL-60(TB) cells assessed as cell growth at 10 uM after 48 hrs by SRB assay; assay type: functional; conditions: HL-60, 48 h, read-out: Activity
In short: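 NCI 60-cell panel first-stage screen at a single dose in the HL-60(TB) leukemia line. Cellular protein was measured by sulforhodamine B colorimetry after 48 h of drug exposure. Growth was referenced to a time-zero cell control and to plates not exposed to drug.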

CCRF-CEM [7] = test: Cytotoxicity against human CCRF-CEM cells assessed as growth inhibition after 48 hrs by SRB assay; assay type: functional
In short: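 NCI 60-cell-line five-dose screen at […]. Drug exposure was 48 h, followed by sulforhodamine B protein staining. GI50, TGI and LC50 were calculated against a time-zero control and untreated plates, with dose–response curves plotted from log10 concentration.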

BT-549 = test: Cytotoxicity against human BT549 cells assessed as cell growth at 10 uM after 48 hrs by SRB assay; assay type: functional; conditions: BT-549, 48 h, read-out: Activity; in short: as §5
MDA-MB-468 = test: Cytotoxicity against human MDA-MB-468 cells assessed as cell growth at 10 uM after 48 hrs by SRB assay; assay type: functional; conditions: MDA-MB-468, 48 h, read-out: Activity; in short: as §1

Telomerase reverse transcriptase (Homo sapiens), sequence (O14746 whole entry): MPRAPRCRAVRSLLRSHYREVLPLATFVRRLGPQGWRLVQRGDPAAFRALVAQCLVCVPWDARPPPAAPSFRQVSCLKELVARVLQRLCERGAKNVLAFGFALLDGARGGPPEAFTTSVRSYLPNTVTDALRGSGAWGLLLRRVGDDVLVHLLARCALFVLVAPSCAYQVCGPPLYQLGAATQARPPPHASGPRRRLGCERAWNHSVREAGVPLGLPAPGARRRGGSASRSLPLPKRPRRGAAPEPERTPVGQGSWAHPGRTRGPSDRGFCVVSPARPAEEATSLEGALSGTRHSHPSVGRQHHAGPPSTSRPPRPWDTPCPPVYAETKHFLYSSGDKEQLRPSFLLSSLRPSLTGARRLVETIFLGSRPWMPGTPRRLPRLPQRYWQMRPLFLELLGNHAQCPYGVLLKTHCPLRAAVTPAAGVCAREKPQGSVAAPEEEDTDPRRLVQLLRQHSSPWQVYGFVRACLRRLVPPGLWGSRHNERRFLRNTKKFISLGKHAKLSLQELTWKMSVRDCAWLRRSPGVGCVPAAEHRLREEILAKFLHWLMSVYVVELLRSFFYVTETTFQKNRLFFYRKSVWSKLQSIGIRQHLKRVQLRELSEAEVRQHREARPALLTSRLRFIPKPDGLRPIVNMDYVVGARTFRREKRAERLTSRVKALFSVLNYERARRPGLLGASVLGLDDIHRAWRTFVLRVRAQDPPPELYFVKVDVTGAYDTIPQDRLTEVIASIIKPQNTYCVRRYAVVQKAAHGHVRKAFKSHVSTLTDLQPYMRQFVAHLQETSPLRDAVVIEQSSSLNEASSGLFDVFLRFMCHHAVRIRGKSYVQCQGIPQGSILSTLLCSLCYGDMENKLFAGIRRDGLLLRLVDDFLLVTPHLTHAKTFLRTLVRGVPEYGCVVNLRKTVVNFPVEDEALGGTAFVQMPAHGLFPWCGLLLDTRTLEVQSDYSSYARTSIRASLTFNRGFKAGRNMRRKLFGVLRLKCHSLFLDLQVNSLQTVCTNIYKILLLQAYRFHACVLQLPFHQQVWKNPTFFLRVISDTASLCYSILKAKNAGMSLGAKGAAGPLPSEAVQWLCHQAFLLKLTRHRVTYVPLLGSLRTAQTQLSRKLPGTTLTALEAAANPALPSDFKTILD

Row | SMILES | growth at 10 µM (NCI-H522) [%] | growth at 10 µM (UACC-62) [%] | growth at 10 µM (OVCAR-8) [%] | growth at 10 µM (A549) [%] | growth at 10 µM (NCI-H23) [%] | growth at 10 µM (TK-10) [%] | growth at 10 µM (CCRF-CEM [1]) [%] | growth at 10 µM (SK-MEL-5) [%] | growth at 10 µM (SR) [%] | growth at 10 µM (COLO 205) [%] | growth at 10 µM (T47D) [%] | viability at 100 µM [2] [%] | viability at 1 µM [3] [%] | Activity [4] [%] | growth at 10 µM (IGROV-1) [%] | Activity [5] [%] | growth at 10 µM (HCC 2998) [%] | growth at 10 µM (DU-145) [%] | growth at 10 µM (M14) [%] | Activity [6] [%] | other results
1 | CN(C)CCCSc1nc2ccc3c(c2[nH]1)C(=O)c1ccccc1C3=O | 69.3 | 75.4 | 61.9 | 51.6 | 53.8 | 31.7 | 8.49 | 62.5 | 3.09 | 62 | 45.8 | 22 | 108 | 100 | 30.9 | 15 | 72.7 | 36.4 | 77.3 | 86 | GI50 (SN12C): 3.26 µM; TGI (SN12C): 16.5 µM; growth inhibition (GI) (SN12C): Dose-dependent effect; CC50 (SN12C): 40.6 µM; growth at 10 µM (Malme-3M): 88.2%; growth at 10 µM (MDA-MB-435): 72.2%; growth at 10 µM (HL-60(TB)): 12.7%; GI50 (CCRF-CEM [7]): 1.29 µM; TGI (CCRF-CEM [7]): 4.36 µM; growth inhibition (GI) (CCRF-CEM [7]): Dose-dependent effect; growth at 10 µM (BT-549): 75.8%
2 | O=C1c2ccccc2C(=O)c2c1ccc1nc3n(c21)CCS3 | 80.6 | 73.1 | 75.4 | 81.2 | 84.3 | 58.8 | 66.8 | 65.9 | 60.6 | 95.2 | 73.1 | 99 | 115 | 107 | 62.3 | 48 | 94.8 | 68.8 | 78.5 | 53 | growth at 10 µM (MDA-MB-468): 69.7%; growth at 10 µM (Malme-3M): 87.6%; growth at 10 µM (MDA-MB-435): 83.1%; growth at 10 µM (HL-60(TB)): 78.8%; growth at 10 µM (BT-549): 87.9%
3 | CCCSc1nc2ccc3c(c2[nH]1)C(=O)c1ccccc1C3=O | 72.4 | 51.1 | 44.7 | 59.1 | 69.8 | 35.5 | 70.8 | 78.5 | 71 | 103 | 53.7 | 12 | 91 | 103 | 53.7 | 33 | 81.9 | 69.3 | 90 | 94 | GI50 (SN12C): 14 µM; TGI (SN12C): > 100 µM; growth inhibition (GI) (SN12C): Dose-dependent effect; CC50 (SN12C): > 100 µM; growth at 10 µM (Malme-3M): 88.2%; growth at 10 µM (MDA-MB-435): 77.4%; growth at 10 µM (HL-60(TB)): 74.2%; GI50 (CCRF-CEM [7]): > 100 µM; LC50 (CCRF-CEM [7]): > 100 µM; TGI (CCRF-CEM [7]): > 100 µM; growth inhibition (GI) (CCRF-CEM [7]): Dose-dependent effect; growth at 10 µM (BT-549): 76%
4 | CCSc1nc2ccc3c(c2[nH]1)C(=O)c1ccccc1C3=O | 78.6 | 47.6 | 96.8 | 101 | 87.4 | 74.1 | 36.9 | 63.9 | 129 | 71.8 | 30.8 | 73 | 109 | 100 | 73.4 | 17 | 89.4 | 64.5 | 67.1 | 90 | GI50 (SN12C): 10.3 µM; TGI (SN12C): > 100 µM; growth inhibition (GI) (SN12C): Dose-dependent effect; CC50 (SN12C): > 100 µM; growth at 10 µM (MDA-MB-468): 35.4%; growth at 10 µM (Malme-3M): 63.3%; growth at 10 µM (MDA-MB-435): 68.4%; growth at 10 µM (HL-60(TB)): 62.6%; GI50 (CCRF-CEM [7]): 3.66 µM; LC50 (CCRF-CEM [7]): > 100 µM; TGI (CCRF-CEM [7]): > 100 µM; growth inhibition (GI) (CCRF-CEM [7]): Dose-dependent effect; growth at 10 µM (BT-549): 55.8%
5 | O=C1c2ccccc2C(=O)c2c1ccc1[nH]c(=S)[nH]c21 | 96.1 | 84.2 | 140 | 118 | 113 | 112 | 61.9 | 86.7 | 125 | 104 | 81.9 | 54 | 101 | 97 | 138 | 31 | 114 | 99.3 | 101 | 100 | growth at 10 µM (MDA-MB-468): 87.7%; growth at 10 µM (Malme-3M): 87.5%; growth at 10 µM (MDA-MB-435): 114%; growth at 10 µM (HL-60(TB)): 97.6%; growth at 10 µM (BT-549): 114%
6 | O=C1c2ccccc2C(=O)c2c1ccc1nc(SCCN3CCCC3)[nH]c21 | 81.5 | 81 | 49.4 | 35.5 | 66.9 | 36.9 | -15.4 | 78.5 | 20.2 | 17.1 | 83.1 | 21 | 90 | 102 | 23.2 | 36 | 71.5 | 17.9 | 70.9 | 98 | GI50 (SN12C): 5.96 µM; TGI (SN12C): 19.6 µM; growth inhibition (GI) (SN12C): Dose-dependent effect; CC50 (SN12C): 46.1 µM; growth at 10 µM (MDA-MB-468): 67.9%; growth at 10 µM (Malme-3M): 112%; growth at 10 µM (MDA-MB-435): 66.5%; growth at 10 µM (HL-60(TB)): 37.4%; GI50 (CCRF-CEM [7]): 3.34 µM; LC50 (CCRF-CEM [7]): 62.8 µM; TGI (CCRF-CEM [7]): 15.6 µM; growth inhibition (GI) (CCRF-CEM [7]): Dose-dependent effect; growth at 10 µM (BT-549): 78.6%
